Reference: ChEMBL document CHEMBL3745660, “Hit-to-lead optimization of phenylsulfonyl hydrazides for a potent suppressor of PGE2 production: Synthesis, biological activity, and molecular docking study” (Bioorg Med Chem Lett, 2016)
pIC50: −log10 of the molar value. One block for each compound: values may come before it.

Tests used:
[1] = test system: RAW264.7; experiment: Cytotoxicity against mouse RAW264.7 cells assessed as cell viability at 1 to 10 uM after 24 hrs in presence of LPS by MTT assay; assay type: cell-based; conditions: raw264.7, 24 h
Summary of the method: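 RAW 264.7 macrophages treated with compounds at 1 or 10 µM in the presence of LPS for 24 h; viability read by MTT assay. Experiments run at least twice.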

[2] = test system: RAW264.7; experiment: Suppression of PGE2 production in LPS-induced mouse RAW264.7 cells after 24 hrs by enzyme immunoassay; assay type: functional, cell-based; conditions: RAW264.7, 24 h
Summary of the method: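 RAW 264.7 cells stimulated with LPS and treated with compound for 24 h, first screened at 1 or 10 µM. Compounds giving >50% suppression went on to IC50 determination. PGE2 in medium measured by EIA. NS398 at 3 µM served as positive control. Runs done at least twice.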

[3] = molecular target: T1, Prostaglandin E synthase (Homo sapiens, UniProt O14684); experiment: Inhibition of PGES-1 in human A549 cell microsomes using PGH2 as substrate assessed as suppression of interleukin-1beta-stimulated PGE2 production incubated for 15 mins post interleukin-1beta challenge for 72 hrs by RP-HPLC analysis
T1 sequence (O14684 whole entry): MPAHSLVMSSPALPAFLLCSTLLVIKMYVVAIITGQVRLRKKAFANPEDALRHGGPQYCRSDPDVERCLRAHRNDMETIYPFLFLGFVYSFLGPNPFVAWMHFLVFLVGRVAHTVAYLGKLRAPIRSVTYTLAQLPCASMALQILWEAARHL
Summary of the method: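 Enzyme source was A549 microsomes after 72 h IL-1β (2 ng/mL) stimulation, in 0.1 M potassium phosphate pH 7.4 with 2.5 mM GSH. Compounds preincubated 15 min at 4 °C over a concentration range, then 20 µM PGH2 added for 1 min at 4 °C. Reaction stopped, PGE2 recovered by solid-phase extraction and measured by RP-HPLC against 11β-PGE2.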

[4] = molecular target: T2, Prostaglandin E synthase (Homo sapiens) (UniProt O14684); experiment: Inhibition of PGES-1 in human A549 cell microsomes using PGH2 as substrate assessed as remaining enzyme activity of interleukin-1beta-stimulated PGE2 production at 10 uM incubated for 15 mins post interleukin-1beta challenge for 72 hrs by RP-HPLC analysis
T2 sequence (whole entry): T1 sequence (O14684 whole entry)
Summary of the method: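 Microsomes from A549 cells stimulated with 2 ng/mL IL-1β for 72 h (pellet after 10,000 × g then 174,000 × g spins), diluted in 0.1 M potassium phosphate pH 7.4 with 2.5 mM glutathione. Compound at 10 µM preincubated 15 min at 4 °C, then 20 µM PGH2 added for 1 min at 4 °C. Stopped with FeCl2/citric acid containing 11β-PGE2 internal standard. PGE2 isolated by solid-phase extraction and quantified by RP-HPLC. Activity given as % of uninhibited control, mean ± S.E.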

[5] = molecular target: T2, Prostaglandin E synthase (Homo sapiens); experiment: Potency index, ratio of IC50 for MK-886 to IC50 for test compound for inhibition of PGES-1 in human A549 cell microsomes; assay type: cell-based
[6] = test system: RAW264.7; experiment: Suppression of NO production in LPS-induced mouse RAW264.7 cells by Griess assay; assay type: functional, cell-based
Summary of the method: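 LPS (10 ng/mL)-stimulated RAW 264.7 cells co-incubated with compound at 0.1–10 nM. Nitrite in supernatant read with Griess reagent. Means ± SD of three samples; ANOVA with Dunnett's test.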

[7] = test system: RAW264.7; experiment: Potency index, ratio of IC50 for NS398 to IC50 for test compound for suppression of PGE2 production in LPS-induced mouse RAW264.7 cells; assay type: functional

Structure (SMILES): COc1ccc(OC(=O)N(Nc2ccccc2)S(=O)(=O)c2ccc(OC)cc2)cc1
Cytotoxic concentration [1]: > 10 µM | pIC50 [2]: 6.31

Structure (SMILES): O=C(Oc1ccc(OCc2ccccc2)cc1)N(Nc1ccccc1)S(=O)(=O)c1ccc(-c2ccccc2)cc1
Cytotoxic concentration [1]: > 1 µM | pIC50 [2]: 7.03

Structure (SMILES): COc1ccc(S(=O)(=O)N(Nc2ccccc2)C(=O)Oc2ccc3c(c2)CCC3)cc1
Ratio IC50 [5]: 30 | Cytotoxic concentration [1]: > 10 µM | pIC50 [6]: 8.16 | Ratio IC50 [7]: 1.5 | pIC50 [3]: 7.15 | Activity [4]: 18.5% | pIC50 [2]: 8.35

Structure (SMILES): CC(C)(C)c1ccc(S(=O)(=O)N(Nc2ccccc2)C(=O)Oc2ccc(OCc3ccccc3)cc2)cc1
Cytotoxic concentration [1]: > 1 µM | pIC50 [3]: < 5.00 | Activity [4]: 79.9% | pIC50 [2]: 7.24

Structure (SMILES): COc1ccc(OC(=O)N(Nc2ccccc2)S(=O)(=O)c2ccccc2)cc1
Cytotoxic concentration [1]: > 10 µM | pIC50 [2]: 6.23

Structure (SMILES): O=C(Oc1ccc(Oc2ccccc2)cc1)N(Nc1ccccc1)S(=O)(=O)c1ccc(-c2ccccc2)cc1
Cytotoxic concentration [1]: > 1 µM | pIC50 [2]: 6.79

Structure (SMILES): CC(C)c1ccc2c(c1)c(SC(C)(C)C)c(CC(C)(C)C(=O)O)n2Cc1ccc(Cl)cc1
Activity [4]: 16.3%

Structure (SMILES): Cc1ccc(S(=O)(=O)N(Nc2ccccc2)C(=O)Oc2ccc(OCc3ccccc3)cc2)cc1
Cytotoxic concentration [1]: >= 10 uM | pIC50 [3]: < 5.00 | Activity [4]: 81.2% | pIC50 [2]: 7.49

Structure (SMILES): CCc1ccc(OC(=O)N(Nc2ccccc2)S(=O)(=O)c2ccc(OC)cc2)cc1
Cytotoxic concentration [1]: > 10 µM | pIC50 [3]: < 5.00 | Activity [4]: 63.6% | pIC50 [2]: 7.55

Further lines, with some results ahead:

pIC50 [2]: 7.09
Structure (SMILES): Cc1cc(C)c(S(=O)(=O)N(Nc2ccccc2)C(=O)Oc2ccc(OCc3ccccc3)cc2)c(C)c1
Cytotoxic concentration [1]: > 1 µM

pIC50 [3]: < 5.00 | Activity [4]: 62.6% | pIC50 [2]: 7.30
Structure (SMILES): COc1ccc(S(=O)(=O)N(Nc2ccccc2)C(=O)Oc2ccc(OCc3ccccc3)cc2)cc1
Cytotoxic concentration [1]: >= 10 uM

pIC50 [3]: 5.18 | Activity [4]: 37.1% | pIC50 [2]: 7.77
Structure (SMILES): COc1ccc(S(=O)(=O)N(Nc2ccccc2)C(=O)Oc2ccc(Oc3ccccc3)cc2)cc1
Cytotoxic concentration [1]: > 10 µM

pIC50 [2]: 6.75
Structure (SMILES): Cc1cc(C)c(S(=O)(=O)N(Nc2ccccc2)C(=O)Oc2ccc(Oc3ccccc3)cc2)c(C)c1
Cytotoxic concentration [1]: > 1 µM

pIC50 [2]: 5.35
Structure (SMILES): COc1ccc(S(=O)(=O)N(Nc2ccccc2)C(=O)Oc2ccccc2)cc1
Cytotoxic concentration [1]: > 10 µM

pIC50 [3]: < 5.00 | Activity [4]: 62.5% | pIC50 [2]: 7.69
Structure (SMILES): CCOc1ccc(OC(=O)N(Nc2ccccc2)S(=O)(=O)c2ccc(OC)cc2)cc1
Cytotoxic concentration [1]: > 10 µM

pIC50 [2]: 6.78
Structure (SMILES): COc1ccc(S(=O)(=O)N(Nc2ccccc2)C(=O)Oc2ccccc2OC)cc1
Cytotoxic concentration [1]: > 10 µM

pIC50 [3]: 5.21 | Activity [4]: 41.3% | pIC50 [2]: 6.00
Structure (SMILES): Cc1ccc(OC(=O)N(Nc2ccccc2)S(=O)(=O)c2ccc(C)cc2)cc1
Cytotoxic concentration [1]: > 10 µM

pIC50 [2]: 5.99
Structure (SMILES): Cc1ccc(OC(=O)N(Nc2ccccc2)S(=O)(=O)c2ccccc2)cc1
Cytotoxic concentration [1]: > 10 µM

pIC50 [2]: 5.24
Structure (SMILES): Cc1ccc(S(=O)(=O)N(Nc2ccccc2)C(=O)Oc2ccccc2)cc1
Cytotoxic concentration [1]: > 10 µM

pIC50 [2]: 6.87
Structure (SMILES): CCCc1ccc(S(=O)(=O)N(Nc2ccccc2)C(=O)Oc2ccc(Oc3ccccc3)cc2)cc1
Cytotoxic concentration [1]: > 1 µM

pIC50 [3]: < 5.00 | Activity [4]: 55.7% | pIC50 [2]: 7.47
Structure (SMILES): COc1ccccc1OC(=O)N(Nc1ccccc1)S(=O)(=O)c1ccc(C)cc1
Cytotoxic concentration [1]: > 10 µM

pIC50 [3]: < 5.00 | Activity [4]: 63.6%
Structure (SMILES): O=C(Oc1ccccc1)N(Nc1ccccc1)S(=O)(=O)c1ccccc1
